Experimental data reported in ChEMBL document CHEMBL4229446, “Development of Novel Monoamine Oxidase-B (MAO-B) Inhibitors with Reduced Blood-Brain Barrier Permeability for the Potential Management of Noncentral Nervous System (CNS) Diseases” (J Med Chem, 2018).
pIC50: −log10 of the molar value.

Key:
[1] = target: T1, Amine oxidase [flavin-containing] A (Homo sapiens, UniProt P21397); assay: Inhibition of human recombinant MAO-A expressed in baculovirus infected BTI-TN-5B1-4 insect cells using tyramine as substrate preincubated for 1 hr followed by substrate addition and measured after 30 mins by resazurin dye-based fluorescence assay
T1 sequence (P21397 whole entry): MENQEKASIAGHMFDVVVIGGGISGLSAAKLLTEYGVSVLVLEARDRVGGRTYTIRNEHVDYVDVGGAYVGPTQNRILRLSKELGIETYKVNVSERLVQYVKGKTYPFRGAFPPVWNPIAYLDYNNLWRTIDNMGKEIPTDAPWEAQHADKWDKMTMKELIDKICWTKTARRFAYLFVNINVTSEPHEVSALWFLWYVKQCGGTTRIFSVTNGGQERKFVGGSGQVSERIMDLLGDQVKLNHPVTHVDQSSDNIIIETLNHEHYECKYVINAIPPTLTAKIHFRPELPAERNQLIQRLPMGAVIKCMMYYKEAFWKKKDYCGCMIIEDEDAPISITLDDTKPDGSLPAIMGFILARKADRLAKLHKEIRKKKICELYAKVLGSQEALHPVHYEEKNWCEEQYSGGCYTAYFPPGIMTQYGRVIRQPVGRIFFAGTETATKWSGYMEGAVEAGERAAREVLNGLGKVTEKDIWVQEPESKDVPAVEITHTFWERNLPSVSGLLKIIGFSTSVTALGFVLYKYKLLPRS

[2] = target: T2, Amine oxidase [flavin-containing] B (Homo sapiens, UniProt P27338); assay: Inhibition of human recombinant MAO-B expressed in baculovirus infected BTI-TN-5B1-4 insect cells using benzylamine as substrate preincubated for 1 hr followed by substrate addition and measured after 30 mins by resazurin dye-based fluorescence assay; assay type: cell-based
T2 sequence (P27338 whole entry): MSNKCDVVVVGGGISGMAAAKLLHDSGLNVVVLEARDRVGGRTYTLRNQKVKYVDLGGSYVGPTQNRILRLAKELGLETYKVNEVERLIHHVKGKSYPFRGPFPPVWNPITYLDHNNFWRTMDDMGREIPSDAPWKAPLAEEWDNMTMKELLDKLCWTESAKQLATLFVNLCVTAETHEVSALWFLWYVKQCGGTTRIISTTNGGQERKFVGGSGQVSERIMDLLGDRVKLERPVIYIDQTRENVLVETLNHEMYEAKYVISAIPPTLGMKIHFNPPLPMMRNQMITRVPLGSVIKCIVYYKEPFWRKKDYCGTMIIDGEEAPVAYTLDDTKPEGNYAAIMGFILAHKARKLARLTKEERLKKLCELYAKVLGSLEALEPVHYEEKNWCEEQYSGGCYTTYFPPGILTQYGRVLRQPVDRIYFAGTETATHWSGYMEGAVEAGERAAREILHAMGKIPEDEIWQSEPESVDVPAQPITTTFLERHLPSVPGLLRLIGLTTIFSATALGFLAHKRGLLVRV

[3] = Apparent half-life of the terminal disposition phase in C57BL/6 mouse plasma at 20 mg/kg, iv administered as single dose measured 24 hrs by UPLC-MS/MS analysis; assay type: ADME, organism-based; settings: read-out: t1/2 lambda z (converted)
Method in brief: (§1)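 21 animals dosed at 0 min, 3 sacrificed at each of 0, 5, 15, 30 min, 1, 4 and 24 h. Plasma was extracted by protein precipitation with phospholipid removal. Brain was weighed, bead-homogenised in 50 mM ammonium formate and extracted in acidified organic solvent. Quantified by UPLC-MS/MS (MRM). Brain ng/g taken as ng/mL. Parameters came from noncompartmental analysis. Kp = AUClast brain/plasma.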

[4] = system: Mus musculus; assay: Acute toxicity in C57BL/6 mouse assessed as abnormal clinical signs at […], iv administered as single dose measured after 24 hrs post-injection; assay type: organism-based; settings: in vivo
[5] = Metabolic stability in mouse liver microsomes assessed as parent compound remaining at 1 uM after 60 mins in presence of NADPH by UPLC-MS/MS analysis; assay type: ADME, microsome; settings: read-out: Stability
Method in brief: (§2)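 Compound at 1 μM with 0.5 mg/mL mouse or human liver microsomes in 100 mM potassium phosphate pH 7.4, 3.3 mM MgCl2, 1 mM NADPH, at 37 °C. Started with NADPH; minus-NADPH control run. Stopped at 0, 5, 15, 30, 45 and 60 min with acetonitrile/formic acid plus internal standard. Parent remaining by UPLC-MS/MS, in triplicate.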

[6] = Metabolic stability in mouse plasma assessed as parent compound remaining at 5 uM after 4 hrs by UPLC-MS/MS analysis; assay type: ADME, cell-free; settings: read-out: Stability
Method in brief: (§3)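 Compound at 5 μM was incubated in mouse or human plasma at 37 °C with shaking. Sampled at 0, 5, 15, 30, 60, 120 and 240 min and stopped with ice-cold acetonitrile/0.1% formic acid containing internal standard. Supernatants analysed by UPLC-MS/MS for parent remaining. Run in triplicate.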

[7] = Metabolic stability in cryopreserved mouse hepatocytes assessed as parent compound remaining at 1 uM after 60 mins by UPLC-MS/MS analysis; assay type: ADME, cell-based, Hepatocyte; settings: read-out: Stability
[8] = Metabolic stability in human plasma assessed as parent compound remaining at 5 uM after 4 hrs by UPLC-MS/MS analysis; assay type: ADME, cell-free; settings: read-out: Stability; method in brief: as §3
[9] = system: Mus musculus; assay: Acute toxicity in C57BL/6 mouse assessed as abnormal clinical signs at […], sc administered as single dose measured after 24 hrs post-injection; assay type: organism-based; settings: in vivo
[10] = system: Mus musculus; assay: Acute toxicity in C57BL/6 mouse assessed as abnormal clinical signs at […], po administered as single dose measured after 24 hrs post-injection; assay type: organism-based; settings: in vivo
[11] = AUClast in C57BL/6 mouse brain at 20 mg/kg, iv administered as single dose measured 24 hrs by UPLC-MS/MS analysis; assay type: ADME, organism-based; set-up: dose 20 mg/kg, time 0 - last, route intravenous; method in brief: as §1
[12] = AUClast in C57BL/6 mouse plasma at 20 mg/kg, iv administered as single dose measured 24 hrs by UPLC-MS/MS analysis; assay type: ADME, organism-based; set-up: dose 20 mg/kg, route intravenous, time 0 - last; method in brief: as §1
[13] = Cmax in C57BL/6 mouse plasma at 20 mg/kg, iv administered as single dose measured 24 hrs by UPLC-MS/MS analysis; assay type: ADME, organism-based; set-up: dose 20 mg/kg, route intravenous; method in brief: as §1
[14] = Metabolic stability in human liver microsomes assessed as parent compound remaining at 1 uM after 60 mins by UPLC-MS/MS analysis; assay type: ADME, microsome; settings: liver microsomes, read-out: Stability; method in brief: as §2
[15] = Tmax in C57BL/6 mouse brain at 20 mg/kg, iv administered as single dose measured 24 hrs by UPLC-MS/MS analysis; assay type: ADME, organism-based; method in brief: as §1
[16] = Ratio of AUClast in brain to plasma in C57BL/6 mouse at 20 mg/kg, iv administered as single dose measured 24 hrs by UPLC-MS/MS analysis; assay type: ADME, organism-based; method in brief: as §1
[17] = Cmax in C57BL/6 mouse brain at 20 mg/kg, iv administered as single dose measured 24 hrs by UPLC-MS/MS analysis; assay type: ADME, organism-based; set-up: dose 20 mg/kg, route intravenous; method in brief: as §1
[18] = Efflux ratio of apparent permeability in MDCK-WT cells at 10 uM after 1 hr in absence of P-gp inhibitor verapamil by UPLC-MS/MS analysis; settings: dog
[19] = system: P-gp (MDR1); assay: Efflux ratio of apparent permeability in MDCK2-MDR1 cells at 10 uM after 1 hr in absence of P-gp inhibitor verapamil by UPLC-MS/MS analysis; assay type: ADME, cell-based, Canis lupus familiaris; settings: dog, MDCK-MDR1
Method in brief: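 MDCK-WT (MEM-α/10% FBS) or MDCK-MDR1 II (DMEM/10% FBS) cells were grown 3 days on 12-well transwells. Integrity was checked by TEER and 100 μM Lucifer yellow. Cells were washed in HBSS/10 mM HEPES. Compound at 10 μM was added apically or basally, in triplicate, ±100 μM verapamil. Receiver sampled at 1 h by UPLC-MS/MS. Efflux ratio = Papp B→A / Papp A→B.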

[20] = Tmax in C57BL/6 mouse plasma at 20 mg/kg, iv administered as single dose measured 24 hrs by UPLC-MS/MS analysis; assay type: ADME, organism-based
Method in brief: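 Plasma cleaned by protein precipitation with phospholipid removal, then UPLC-MS/MS in MRM mode. Tmax obtained by noncompartmental analysis.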

SMILES | pIC50 [1] | pIC50 [2] | other results
CN(CC(=O)O)[C@H](CO)Cc1ccc(OCc2ccccc2)cc1 | < 4.30 | 5.99 | 
C[C@H](Cc1ccc(OCc2cccc(F)c2)cc1)N(C)CC(=O)O | < 4.30 | 6.06 | 
C[C@H](Cc1ccc(OCc2cccc(Cl)c2)cc1)N(C)CC(=O)O | < 4.30 | 6.58 | half-life [3]: 4.51 h; Activity [4]: Non-Toxic; remaining at 1 h, 1 µM [5]: 87.3%; remaining at 4 h, 5 µM [6]: ≥ 75%; remaining at 1 h, 1 µM [7]: ≥ 90%; remaining at 4 h, 5 µM [8]: ≥ 75%; Activity [9]: Non-Toxic; Activity [10]: Non-Toxic; AUC(0-t) at 24 h [11]: 2280 ng·h/mL; AUC(0-t) at 24 h [12]: 112000 ng·h/mL; Cmax [13]: 16600 ng/mL; remaining at 1 h, 1 µM [14]: ≥ 90%; Tmax [15]: 1 h; Kp at 24 h [16]: 0.02; Cmax [17]: 648 ng/mL; efflux ratio at 1 h, 10 µM [18]: 1.23; efflux ratio at 1 h, 10 µM [19]: 1.75; Tmax [20]: 5 min
C[C@H](Cc1ccc(OCc2ccc3ccccc3c2)cc1)N(C)CC(=O)O |  | 4.85 | 
C[C@H](Cc1ccc(OCc2cccnc2)cc1)N(C)CC(=O)O | < 4.30 | < 4.30 | 
C[C@H](Cc1ccc(OCc2cccc(C#N)c2)cc1)N(C)CC(=O)O | < 4.30 | 4.67 | 
C[C@H](Cc1ccc(OCc2ccccc2)cc1)N(C)CC(=O)O | < 4.30 | 6.05 | 
CN(CC(=O)O)[C@H](CC#N)Cc1ccc(OCc2ccccc2)cc1 | < 4.30 | 6.27 | 
C[C@H](Cc1ccc(OCc2cc(F)cc(F)c2)cc1)N(C)CC(=O)O | < 4.30 | 6.04 | 
C[C@H](Cc1ccc(OCc2cccc([N+](=O)[O-])c2)cc1)N(C)CC(=O)O | < 4.30 | 5.36 | 
C[C@H](Cc1ccc(OCc2ccc(Cl)cc2)cc1)N(C)CC(=O)O | 3.66 | 6.06 | 
C[C@H](Cc1ccc(OCc2ccncc2)cc1)N(C)CC(=O)O | < 4.30 | 4.66 | 
O=C(O)COCCN1CCN(C(c2ccccc2)c2ccc(Cl)cc2)CC1 (stereo not drawn) [CETIRIZINE] |  |  | efflux ratio at 1 h, 10 µM [18]: 3; efflux ratio at 1 h, 10 µM [19]: 4.12
